Experimental data: ChEMBL document CHEMBL2062524, “Synthesis, cytotoxicity of new 4-arylidene curcumin analogues and their multi-functions in inhibition of both NF-κB and Akt signalling” (Eur J Med Chem, 2012)

Assays:
A549 = assay: Antiproliferative activity against human A549 cells after 48 hrs by SRB assay; format: functional, cell-based; details: A549, 48 h
In short: (§1)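 SRB assay on cells in RPMI-1640 with 2 mM glutamine, 10% FBS and penicillin/streptomycin at 37 °C and 5% CO2. Seeded at 5000 cells/well and grown 24 h, then compounds added in triplicate (DMSO 0.5% final) for 48 h. Fixed with TCA at 4 °C for 1 h, stained with SRB, dye dissolved in 10 mM Tris pH 10.4, OD read at 515 nm. IC50 from nonlinear dose-response fit; experiments run at least twice.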

[1] = Antiproliferative activity against human CNE2 cells after 48 hrs by SRB assay; format: functional, cell-based; details: CNE-2, 48 h; in short: as §1
SW480 = assay: Antiproliferative activity against human SW480 cells after 48 hrs by SRB assay; format: functional, cell-based; details: SW480, 48 h; in short: as §1
MCF7 = assay: Antiproliferative activity against human MCF7 cells after 48 hrs by SRB assay; format: functional, cell-based; details: MCF7, 48 h; in short: as §1
HepG2 = assay: Antiproliferative activity against human HepG2 cells after 48 hrs by SRB assay; format: functional, cell-based; details: HepG2, 48 h; in short: as §1
[2] = Inhibition of TNFalpha-induced NF-kappaB translocation in human A549 cells incubated at 37 degC for 30 mins by high content analysis based immunofluorescence assay; format: cell-based; details: A549, 0.5 h
In short: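 A549 cells at 2000/well grown 24 h, then compound added in duplicate (DMSO 0.5% final) for 30 min at 37 °C. Stimulated with TNFα at 10 ng/mL final for 30 min, then fixed with 4% paraformaldehyde and permeabilized with Triton X-100. Stained with anti-p65 and DyLight 488 secondary plus Hoechst, imaged on ArrayScan. Nuclear minus cytoplasmic intensity, background-subtracted, given as % of TNFα-only control. IC50 from this; repeated at least twice.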

[3] = target: T1, RAC-alpha serine/threonine-protein kinase (Homo sapiens, UniProt P31749); assay: Inhibition of AKT1 by AKT1/PKBalpha KinEASE FP fluorescein green assay
In short: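 Kinase reaction with Akt1 enzyme (amount giving 70% activity) and STK Substrate 3 (10 µM final) in 50 mM HEPES pH 7.2, 0.01% BSA, 5 mM MgCl2, 1 mM DTT, preincubated with compound 10 min at 25 °C. ATP (100 µM final) starts reaction, run 1 h at 25 °C. Stopped with phospho-STK tracer plus antibody, 6 h, then FP read (ex 470/em 530 nm). IC50 by nonlinear fit; triplicates, repeated twice.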

[4] = target: T1, RAC-alpha serine/threonine-protein kinase; assay: Inhibition of AKT1-mediated GSK3beta phosphorylation in human A549 cells incubated for 12 hrs by Western blot; format: cell-based
In short: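 A549 cells grown to 70% confluence, exposed 12 h to compound at 0.125–1.0 µM. Lysed in NP-40 buffer with protease inhibitors, then equal protein run on 10% SDS-PAGE and transferred to PVDF. Probed with anti-phospho-GSK3β (S9) at 1:1000 overnight at 4 °C, then HRP secondary at 1:5000.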

T1 sequence (P31749 whole entry): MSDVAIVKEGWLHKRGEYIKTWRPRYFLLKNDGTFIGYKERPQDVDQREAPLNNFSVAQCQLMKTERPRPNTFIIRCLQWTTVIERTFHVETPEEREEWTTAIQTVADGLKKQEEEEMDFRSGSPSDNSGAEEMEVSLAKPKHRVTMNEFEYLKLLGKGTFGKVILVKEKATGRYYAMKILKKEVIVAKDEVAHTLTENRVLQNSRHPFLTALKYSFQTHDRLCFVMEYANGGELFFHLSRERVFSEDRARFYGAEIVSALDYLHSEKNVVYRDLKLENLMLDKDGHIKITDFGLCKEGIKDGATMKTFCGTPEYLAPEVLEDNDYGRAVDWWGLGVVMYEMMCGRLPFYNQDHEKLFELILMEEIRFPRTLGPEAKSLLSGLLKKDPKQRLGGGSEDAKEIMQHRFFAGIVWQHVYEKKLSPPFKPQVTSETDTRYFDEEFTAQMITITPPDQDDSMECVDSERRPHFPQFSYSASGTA

Row | SMILES | IC50 (A549) | IC50 [1] | IC50 (SW480) | IC50 (MCF7) | IC50 (HepG2) | IC50 [2] | IC50 [3] | inhibition [4]
1 | COc1ccc(/C=C/C(=O)C(=Cc2cc(Br)c(O)c(OC)c2)C(=O)/C=C/c2ccc(OC)cc2OC)c(OC)c1 | 1090 nM | 1780 nM | 1480 nM | 2600 nM | 1190 nM | > 50000 nM |  | 
2 | COc1ccc(OC)c(/C=C/C(=O)/C=C(O)/C=C/c2cc(OC)ccc2OC)c1 | 16300 nM | 14700 nM | 15600 nM | > 50000 nM | 5560 nM | > 50000 nM |  | 
3 | COc1ccc(OC)c(/C=C/C(=O)C(=Cc2ccc(OC)c(O)c2)C(=O)/C=C/c2cc(OC)ccc2OC)c1 | 390 nM | 730 nM | 1120 nM | 990 nM | 470 nM | 1780 nM |  | 
4 | COc1cc(C=C(C(=O)/C=C/c2cccc(OC)c2OC)C(=O)/C=C/c2cccc(OC)c2OC)cc(Br)c1O | 200 nM | 220 nM | 260 nM | 360 nM | 240 nM | 5530 nM |  | 
5 | COc1cc(OC)c(C=C(C(=O)/C=C/c2cccc(OC)c2OC)C(=O)/C=C/c2cccc(OC)c2OC)c(OC)c1 | 630 nM | 630 nM | 840 nM | 720 nM | 300 nM | > 50000 nM |  | 
6 | COc1ccc(OC)c(/C=C/C(=O)C(=Cc2ccc(O)c(F)c2)C(=O)/C=C/c2cc(OC)ccc2OC)c1 | 220 nM | 380 nM | 510 nM | 460 nM | 220 nM | 3010 nM |  | 
7 | COc1ccc(OC)c(/C=C/C(=O)C(=Cc2ccc(O)c(OC)c2)C(=O)/C=C/c2cc(OC)ccc2OC)c1 | 190 nM | 340 nM | 410 nM | 400 nM | 340 nM | 2650 nM |  | 
8 | COc1cccc(/C=C/C(=O)/C=C(O)/C=C/c2cccc(OC)c2OC)c1OC | 11500 nM | 12800 nM | 12000 nM | > 50000 nM | 12900 nM | > 50000 nM |  | 
9 | COc1ccc(/C=C/C(=O)C(=Cc2cc(OC)c(O)c(OC)c2)C(=O)/C=C/c2ccc(OC)cc2OC)c(OC)c1 | 300 nM | 850 nM | 850 nM | 970 nM | 320 nM | 3930 nM |  | 
10 | COc1cc(OC)c(/C=C/C(=O)/C=C(O)/C=C/c2c(OC)cc(OC)cc2OC)c(OC)c1 | > 50000 nM | > 50000 nM | > 50000 nM | > 50000 nM | 16500 nM | > 50000 nM |  | 
11 | COc1ccc(/C=C/C(=O)C(=Cc2ccc(OC)c(O)c2)C(=O)/C=C/c2ccc(OC)cc2OC)c(OC)c1 | 380 nM | 760 nM | 1370 nM | 1600 nM | 390 nM | 12300 nM | 1660 nM | 
12 | COc1cccc(/C=C/C(=O)C(=Cc2ccc(O)c(F)c2)C(=O)/C=C/c2cccc(OC)c2OC)c1OC | 200 nM | 260 nM | 330 nM | 300 nM | 220 nM | 5250 nM |  | 
13 | COc1cc(/C=C/C(=O)CC(=O)/C=C/c2ccc(O)c(OC)c2)ccc1O [CURCUMIN] | 11600 nM | 5760 nM | 10200 nM | 15700 nM | 20700 nM | 21400 nM |  | 
14 | COc1ccc(OC)c(/C=C/C(=O)C(=Cc2cc(OC)c(O)c(OC)c2)C(=O)/C=C/c2cc(OC)ccc2OC)c1 | 190 nM | 450 nM | 500 nM | 430 nM | 210 nM | 950 nM |  | 
15 | COc1ccc(/C=C/C(=O)C(=Cc2ccc(O)c(F)c2)C(=O)/C=C/c2ccc(OC)cc2OC)c(OC)c1 | 2070 nM | 2830 nM | 3350 nM | 5450 nM | 1760 nM | 23000 nM |  | 
16 | COc1cc(C=C(C(=O)/C=C/c2cccc(OC)c2OC)C(=O)/C=C/c2cccc(OC)c2OC)ccc1O | 130 nM | 280 nM | 430 nM | 480 nM | 200 nM | 1710 nM | 810 nM | Dose-dependent effect

Row | SMILES | IC50 (A549) | IC50 [1] | IC50 (SW480) | IC50 (MCF7) | IC50 (HepG2) | IC50 [2] | IC50 [3] | inhibition [4]
17 | COc1cccc(/C=C/C(=O)C(=Cc2ccc(F)cc2)C(=O)/C=C/c2cccc(OC)c2OC)c1OC | 340 nM | 610 nM | 1040 nM | 1830 nM | 580 nM | 1720 nM |  | 
18 | COc1ccc(C=C(C(=O)/C=C/c2cccc(OC)c2OC)C(=O)/C=C/c2cccc(OC)c2OC)cc1O | 270 nM | 220 nM | 320 nM | 310 nM | 270 nM | 1260 nM |  | 
19 | COc1cc(C=C(C(=O)/C=C/c2cccc(OC)c2OC)C(=O)/C=C/c2cccc(OC)c2OC)cc(OC)c1O | 240 nM | 300 nM | 420 nM | 460 nM | 210 nM | 2620 nM |  | 
20 | COc1ccc(C=C(C(=O)/C=C/c2cccc(OC)c2OC)C(=O)/C=C/c2cccc(OC)c2OC)cc1OC | 170 nM | 280 nM | 410 nM | 560 nM | 200 nM | 1670 nM |  | 
21 | COc1ccc(/C=C/C(=O)C(=Cc2ccc(O)c(OC)c2)C(=O)/C=C/c2ccc(OC)cc2OC)c(OC)c1 | 590 nM | 970 nM | 1520 nM | 2140 nM | 510 nM | 10400 nM |  | 
22 | COc1cc(OC)c(/C=C/C(=O)C(=Cc2cc(Br)c(O)c(OC)c2)C(=O)/C=C/c2c(OC)cc(OC)cc2OC)c(OC)c1 | 730 nM | 1320 nM | 1450 nM | 1460 nM | 660 nM | > 50000 nM |  | 
23 | COc1cc(OC)c(/C=C/C(=O)C(=Cc2ccc(O)c(F)c2)C(=O)/C=C/c2c(OC)cc(OC)cc2OC)c(OC)c1 | 1060 nM | 1580 nM | 1950 nM | 3180 nM | 810 nM | > 50000 nM |  | 
24 | COc1cccc(C=C(C(=O)/C=C/c2cccc(OC)c2OC)C(=O)/C=C/c2cccc(OC)c2OC)c1OC | 320 nM | 400 nM | 590 nM | 520 nM | 230 nM | 2390 nM |  | 
25 | COc1cc(OC)c(/C=C/C(=O)C(=Cc2cc(OC)c(O)c(OC)c2)C(=O)/C=C/c2c(OC)cc(OC)cc2OC)c(OC)c1 | 340 nM | 680 nM | 980 nM | 1030 nM | 510 nM | > 50000 nM |  | 
26 | COc1cccc(/C=C/C(=O)C(=Cc2cc(OC)c(OC)c(OC)c2)C(=O)/C=C/c2cccc(OC)c2OC)c1OC | 230 nM | 400 nM | 650 nM | 840 nM | 220 nM | 1320 nM |  | 
27 | COc1ccc(OC)c(/C=C/C(=O)C(=Cc2cc(Br)c(O)c(OC)c2)C(=O)/C=C/c2cc(OC)ccc2OC)c1 | 220 nM | 420 nM | 490 nM | 580 nM | 280 nM | 4190 nM | 5020 nM | 
28 | COc1ccc(/C=C/C(=O)/C=C(O)/C=C/c2ccc(OC)cc2OC)c(OC)c1 | 44700 nM | > 50000 nM | > 50000 nM | > 50000 nM | 10400 nM | > 50000 nM |  | 
29 | COc1ccc(OC)c(/C=C/C(=O)C(=Cc2ccc(OC)c(OC)c2)C(=O)/C=C/c2cc(OC)ccc2OC)c1 | 400 nM | 550 nM | 560 nM | 850 nM | 260 nM | 14400 nM |  | 
30 | COc1cc(OC)c(/C=C/C(=O)C(=Cc2ccc(O)c(OC)c2)C(=O)/C=C/c2c(OC)cc(OC)cc2OC)c(OC)c1 | 580 nM | 1350 nM | 1490 nM | 1880 nM | 670 nM | > 50000 nM |  | 
31 | COc1cccc(/C=C/C(=O)C(=Cc2ccc(OC)c(OC)c2OC)C(=O)/C=C/c2cccc(OC)c2OC)c1OC | 260 nM | 410 nM | 560 nM | 380 nM | 240 nM | 1630 nM |  | 
